High-throughput results from PubChem.
Tb hexokinase: blocks Trypanosoma brucei hexokinase 1 activity. AID 1430. inhibition, % at 10 µM. recombinant TbHK1, G6PDH-coupled NADH A340. actives 0.11% (n = 220,000);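 active = inhibition of 50% or more in the single-dose primary screen; inactive = inhibition below 50%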
bCat nuc transl: alters nuclear translocation of beta-catenin in HeLa cells; immunofluorescence imaging; nuclear translocation activity, % at 5 µM; actives 0.3% (n = 190,000);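 active = nuclear translocation activity above 50% at 5 µM, with a well cell count of 50 or more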;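 also: per-cell ratio of nuclear to cytoplasmic median beta-catenin stain intensity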
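System: HeLa cells, endogenous beta-catenin; compound dosing: 5 µM primary single dose, 0.1% DMSO, 0.02–20 µM confirmation series; incubation: 24 h compound exposure at 37°C, 5% CO2; signal: beta-catenin immunofluorescence imaging with DAPI; evaluation: % activation, nuclear-to-cytoplasmic median beta-catenin signal ratio per cell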
MT stabilizer: microtubule stabilizers in HeLa cells. AID 2205. actives 0.83% (n = 200,000). HeLa tubulin immunostaining HCS, 24 h; share of cells brighter than vehicle mean+2SD. % tubulin-high responders, % at 10 µM;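 active = plate Z-score above 3 for both tubulin-high and condensed-nucleus cell shares, with cell loss under 80%, at 10 µM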;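 also: anti alpha tubulin signal scored within the nucleus-defined area of each cell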
Rad51 HR inh: blocks human Rad51 in homologous recombination; inhibition, % at 10 µM; actives 0.085% (n = 200,000); hRad51 DNA strand exchange, fluorescence dequenching; Q06609;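 active = inhibition above 40% at the single screening dose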
Target sequence (Q06609 whole entry, looked up): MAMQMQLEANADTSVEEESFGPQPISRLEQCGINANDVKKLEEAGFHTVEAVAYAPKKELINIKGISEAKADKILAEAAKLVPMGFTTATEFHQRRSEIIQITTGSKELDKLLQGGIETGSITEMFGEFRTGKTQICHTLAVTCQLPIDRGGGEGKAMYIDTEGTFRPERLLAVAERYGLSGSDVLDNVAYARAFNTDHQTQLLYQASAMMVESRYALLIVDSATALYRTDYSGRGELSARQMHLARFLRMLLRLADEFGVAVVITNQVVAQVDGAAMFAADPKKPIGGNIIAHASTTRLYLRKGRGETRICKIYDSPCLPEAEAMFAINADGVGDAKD
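Test system: preformed human Rad51 ssDNA filaments. Compound dosing: single dose, 10 µM final compound. Incubation: filaments 15 min 37 °C, then compound 30 min. Technique: FRET fluorescence dequenching, excitation 485 nm, emission 520 nm. Read-out basis: percent inhibition from fluorescence, normalised to plate control and blank means. Benchmarks: plate controls and plate blanks.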
Dynein cargo inh: blocks dynein driven cargo transport along microtubules | AID 1381 | 3617.4 mouse cells, GR-EGFP nuclear translocation imaging; test concentration mostly 20 µM; stimulated with dexamethasone, 1 µM; active compounds read low | actives 0.47% (n = 220,000) | z-score, hits read low;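 active = plate z-score of nuclear minus cytoplasmic receptor signal below a set negative limit, without overly bright fluorescence or cell loss, cut at about -3.5 in these data, passing the limit was not always enough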;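 also: z-score of nuclear minus cytoplasmic ring GR-EGFP intensity difference per well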
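Medium: Induction medium lacking tetracycline, stripped serum | Probe or stimulus: 1.0 µM final dexamethasone stimulus | Schedule: 48 h induction, then 1 h compound, then 30 min agonist, 37 °C | Signal: Automated 10x imaging of fixed Hoechst-stained cells | Evaluation: Per-cell GR-EGFP intensity, nucleus versus surrounding cytoplasmic ring, well-averaged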
A number is an active result; i = inactive; nt = not tested or not shown. Sampled rows, rich in hits. Any-hit rate of the full collection: about 1.5%.

SMILES | Tb hexokinase | bCat nuc transl | MT stabilizer | Rad51 HR inh | Dynein cargo inh
Cc1cc(C)c(S(=O)(=O)/N=C2/C=C(Sc3ncn[nH]3)C(=O)c3ccccc32)cc1C | i | i | i | i | -6.6
CN(CC(=O)O/N=C(\N)c1ccccn1)S(=O)(=O)c1ccccc1 | i | i | i | i | i
CCOC(=O)C1(C(=O)OCC)CC1c1ccccc1 (stereo unspecified) | i | i | i | 58 | i
Cn1c(NC(=O)c2ccc(Cl)cc2)c(-c2ccccn2)c(=O)c2ccccc21 | i | i | i | i | i
CCOC(=O)Nc1sc2c(c1C#N)CCCC2 | i | nt | i | i | i
Cc1c(C(=O)N(Cc2ccccc2)Cc2cccs2)cnn1-c1ccc(Cl)cc1 | i | i | nt | i | i
Brc1ccc2c(c1)C(c1ccc(N3CCOCC3)cc1)=NNC(c1cccs1)=N2 | i | i | i | i | i
COC(=O)c1ccc(C)c(NS(=O)(=O)c2ccc3c(c2)OCCO3)c1 | i | i | 21 | i | i
COC(=O)[C@H](CCSC)NC(=O)N1CCN(Cc2ccccc2)CC1 | i | i | i | i | i
COc1cccc2sc(Nc3nc(-c4cc5ccccc5oc4=O)cs3)nc12 | i | 122 | 18 | i | i
O=C(O)CSCC(=O)Nc1ccc(Br)c(C(F)(F)F)c1 | i | i | nt | i | i
COc1ccc(C2CC(c3c(O)cc(C)oc3=O)=NCCS2)c(OC)c1 (stereo unspecified) | i | 110 | i | i | i
CSc1nc(N(C)NC(=O)c2ccccc2)c2ccccc2n1 | i | 54 | 33 | i | i
Cc1cc(C)c2c(N)c3cccc(C)c3nc2n1 | i | i | 13 | i | i
Cc1ccc(NC(=O)N2CCCC2C(=O)NCc2cccs2)cc1 (stereo unspecified) | i | i | i | i | i
Cc1ccc2[nH]c(=O)c(CN(Cc3ccco3)C(=O)c3ccncc3)cc2c1 | i | i | 14 | i | i
CCOC(=O)c1ccccc1NC(=O)CN(c1ccc(OCC)cc1)S(C)(=O)=O | i | 69 | i | i | i
Cc1cccc(NC(=O)CC2C(=O)NC3CCCCC3N2C(=O)c2ccccc2Cl)c1 (stereo unspecified) | i | i | nt | nt | i
COc1cc2c(C(=O)N3CCN(c4ccccc4)CC3)c(C)oc2cc1Br | i | i | 26 | i | i
Cn1c(=O)[nH]c(=O)c2c1nc(CN1CCN(c3cccc(Cl)c3)CC1)n2CCCc1ccccc1 | i | i | i | i | i
Cc1[nH]nc2c1C(=O)CCC2 | i | i | i | 86 | i
Cc1ccc2nc(-c3ccc(NC(=S)NC4CC(C)(C)NC(C)(C)C4)cc3)sc2c1 | i | 72 | i | i | i
COc1cccc2sc(Nc3nc(-c4ccncc4)cs3)nc12 | i | 55 | 23 | nt | i
OC(CNCc1cccc(Br)c1)c1ccccc1 (stereo unspecified) | i | i | i | i | i
Cn1c(CCNC(=O)c2ccco2)nc2cc(NS(=O)(=O)c3ccccc3)ccc21 | i | i | i | i | i
SMILES | Tb hexokinase | bCat nuc transl | MT stabilizer | Rad51 HR inh | Dynein cargo inh
CCCCn1c(CN2CCN(c3cccc(Cl)c3)CC2)nc2c1c(=O)[nH]c(=O)n2C | i | i | 35 | i | i
C/C(=N/NC(=O)c1ccc(Br)o1)c1ccncc1 | i | i | i | i | i
CCC(C)N(C)Cc1cccc(C2(O)CCN(S(=O)(=O)c3ccc(F)cc3)CC2)c1 (stereo unspecified) | i | i | i | i | i
COc1ccc(-c2cn3cc(Br)cnc3n2)cc1 | i | i | 20 | i | i
CC1=NOC(=O)/C1=C\c1ccc(-c2cccc(Cl)c2)o1 | i | i | i | i | i
CCc1nnc(NC(=O)CCc2ccc(C)o2)s1 | i | nt | i | i | i
CCOc1ccc(C2=Nc3ccccc3C(c3ccc(N4CCOCC4)cc3)=NN2)cc1 | i | nt | 35 | nt | i
Nc1ccc(Nc2nc(-c3cc4ccccc4oc3=O)cs2)cc1 | i | i | i | i | i
Cc1ccc(C(=O)c2cc([N+](=O)[O-])ccc2N2CCOCC2)cc1 | i | i | 18.4 | nt | i
CCCC1CCc2c(sc(NC(=O)OCC)c2C#N)C1 (stereo unspecified) | i | i | 52 | i | i
Cc1ccc(S(=O)(=O)c2c(CO)c(-c3ccccc3)nn2C)cc1 | i | i | i | i | i
Nc1nn(-c2ccccc2)c(N)c1N=Nc1cccc(F)c1 | i | 58 | nt | i | i
Cc1ccc(Cl)cc1N1CCN(C(=O)c2cn(C)c(=O)c3c2c2ccccc2n3C)CC1 | i | 139 | i | i | i
Cn1c(=O)n(C)c2cc(NS(=O)(=O)c3ccc(C(C)(C)C)cc3)ccc21 | i | i | i | i | i
CSC1=N/C(=C\c2cccnc2)C(=O)N1c1ccccc1 | i | i | i | i | i
CCOC(=O)c1c(-c2ccc(C)o2)csc1NC(=O)CSc1nnc(C)s1 | i | i | i | i | i
CCOc1ccc(Nc2cc(=O)oc3ccccc23)cc1 | i | i | 29 | i | i
CCN(CC)c1ccc(-c2nn3c(-c4n[nH]c5c4CCC5)nnc3s2)cc1 | i | 65 | 23 | i | i
COc1ccc(-c2cc(-c3cccs3)c(C#N)c(SCC(=O)NCc3ccco3)n2)cc1 | i | 93.9 | 20.3 | i | i
O=C(c1cc([N+](=O)[O-])ccc1N1CCOCC1)N1CCOCC1 | i | i | i | i | i
CCCn1c(NCc2ccccc2NS(=O)(=O)c2ccc(C)cc2)nc2ccccc21 | i | i | 21 | i | i
N#CC1=C(N)Oc2cc(N)ccc2C1c1cccnc1 (stereo unspecified) | i | i | 23.8 | nt | i
Cc1cccc(NC(=O)/C=C/c2ccc(Cl)cc2)n1 | i | i | i | i | i
Clc1ccc(C2CC(c3ccco3)n3ncnc3N2)cc1Cl (stereo unspecified) | i | i | i | i | i
Cc1cccc2cc3c(nc12)SC(=NCC1CCCO1)N(Cc1ccco1)C3 (stereo unspecified) | i | i | 32 | i | i
SMILES | Tb hexokinase | bCat nuc transl | MT stabilizer | Rad51 HR inh | Dynein cargo inh
Cc1nc2c(C)cccn2c1C(=O)N/N=C/c1ccccc1[N+](=O)[O-] | i | i | nt | i | i
CCOc1ccc2ccccc2c1C(=O)N1CCN(c2ccccc2)CC1 | i | i | 47 | i | i
O=C(CSc1nnc(Cc2ccccc2)o1)N1CCc2ccccc21 | i | i | i | 85 | i
O=c1cc(-c2ccccc2[N+](=O)[O-])oc2ccccc12 | i | i | 12 | nt | i
COc1ccc(C(C(=O)NC2CCCCC2)N(C(=O)CCl)c2ccc(OC)cc2)cc1 (stereo unspecified) | i | i | i | i | i
Cc1cc(C)nc(SC2=CS(=O)(=O)c3ccccc32)n1 | i | i | i | i | i
N#C/C(=C\c1ccc(N2CCOCC2)o1)c1nc2ccccc2[nH]1 | i | i | i | i | i
